Compound activity (PubChem BioAssay)
SENP6 block – SENP6 protease inhibition | Recombinant SENP6 catalytic domain, aminoluciferin luminescence | inhibition, % at 10 µM | 1.8% of 330,000 active;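 active means inhibition above about 50% at the single tested dose, limit read from the data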;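 further: plate controls were DMSO wells with enzyme for no effect and DMSO wells lacking enzyme for full effect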
SENP1 FRET inh – SENP1 (human) catalytic domain inhibition | recombinant SENP1 catalytic domain, CyPet-SUMO1-YPet FRET cleavage | inhibition, % at 10 µM | AID 624204 | 0.21% of 360,000 active | Q9P0U3;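 active means inhibition at least 30% at 10 µM, raw YFP signal under a set limit, fluorescence ratio 0.5 to 1.5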;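 further: 0% = enzyme with DMSO and 100% = no enzyme wells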
Target sequence (Q9P0U3 419-644 limits assumed): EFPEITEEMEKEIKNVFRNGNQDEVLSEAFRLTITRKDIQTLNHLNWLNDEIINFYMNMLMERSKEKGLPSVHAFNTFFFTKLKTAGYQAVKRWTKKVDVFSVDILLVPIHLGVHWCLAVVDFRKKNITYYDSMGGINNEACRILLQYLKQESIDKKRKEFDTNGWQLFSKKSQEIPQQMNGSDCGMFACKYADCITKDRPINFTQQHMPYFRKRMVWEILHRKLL
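Test system: hSENP1 catalytic domain, recombinant; Amount: 20 pM final SENP1 enzyme; Medium: Tris pH 8 buffer plus EDTA, NaCl, BME, BSA, NP40, catalase; Schedule: 50 min enzyme reaction, room temperature, light-protected; Technique: FRET fluorescence in CFP and YFP emission channels; Controls: no-enzyme wells low, DMSO-plus-enzyme wells high control.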
SENP8 block-1 – blocks human SENP8 cleavage of Nedd8 substrate. Q96LD8. recombinant SENP8, Nedd8 substrate fluorescence. inhibition, % at 20 µM. 0.64% of 360,000 active. AID 602440; in the data active means inhibition mostly above about 40%, no sharp cut-off; inactive means mostly below about 27%
Target sequence (Q96LD8 whole entry, looked up): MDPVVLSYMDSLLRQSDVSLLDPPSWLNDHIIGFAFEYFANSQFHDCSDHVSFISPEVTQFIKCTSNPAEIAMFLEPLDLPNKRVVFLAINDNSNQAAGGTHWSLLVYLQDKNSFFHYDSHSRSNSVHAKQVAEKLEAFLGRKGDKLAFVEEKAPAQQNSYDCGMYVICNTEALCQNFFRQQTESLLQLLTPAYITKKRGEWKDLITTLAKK
UCH37 DUB inh – inhibitors of human deubiquitinating enzyme UCH37; Q9Y5K5; purified proteasome/UCH37, Ub-AMC cleavage fluorescence; inhibition, % (concentration not given with the values); 0.33% of 330,000 active; AID 588478;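 active means mean inhibition over replicate wells above about 20%, limit read from the data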;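 further: 0% = compound-free wells with enzyme and 100% = wells lacking proteasome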
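Material: human UCH37 enzyme supplied as purified proteasome complex. Measure: % inhibition of Ub-AMC cleavage fluorescence. Medium: pH 7.4 Tris-HCl (50 mM) with ovalbumin, ATP-MgCl2, DTT. Times: 30 min preincubation with enzyme, 25 min cleavage at room temperature. Detection: AMC fluorescence intensity at 355/460 nm.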
SENP8 block-2 – blocks the human protease SENP8; Q96LD8; purified SENP8, Z-RLRGG-aminoluciferin cleavage, luminescence; inhibition, % at 10 µM; 1.2% of 330,000 active; AID 2540; in the data active means inhibition above about 50%
SENP7 inh – inhibitors of human SENP7 protease | Q9BQF6 | AID 434973 | inhibition, % at 5 µM | 1.5% of 330,000 active | recombinant SENP7, Z-RLRGG-aminoluciferin luminescence, 40 min;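 active means inhibition above about 50% at the single test dose, limit read from the data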;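 further: plate controls were DMSO with enzyme for no effect and no enzyme buffer wells for full effect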
SENP8 inh conf – SENP8 (human) inhibition, single concentration confirmation; shares compounds with SENP8 block-1; purified SENP8, Nedd8-AMC/pro-Nedd8 cleavage fluorescence, 30 min; inhibition, % at 25 µM; 15% of 1,400 active; AID 624319; in the data active means inhibition mostly above about 39%, no sharp cut-off; inactive means mostly below about 34%
Numbers without * were called inactive; / = no result given. Rows were chosen to be rich in hits. Some 2.6% of all compounds tested hit in one or more screens of this group.

SMILES	SENP6 block	SENP1 FRET inh	SENP8 block-1	UCH37 DUB inh	SENP8 block-2	SENP7 inh	SENP8 inh conf
CN(C(=S)Nc1ccc(Oc2ccccc2)cc1)c1ccc(O)cc1	/	-22	46*	6	/	/	15
Cc1ccc(NC(=O)C(=O)c2c(-c3ccccc3)cc3ccccn23)cc1S(=O)(=O)N1CCOCC1	31	4	52*	6	14	2	28
CC1CCN(c2ccc(C(=O)Nc3ccc4c(c3)OCO4)cc2[N+](=O)[O-])CC1	1	1	33	8	5	2	/
CC(C)(C)NC(=O)c1ccc2c(c1)CCO2	3	1	16	2	0	0	/
O=C1c2ccc3c4c(ccc(c24)C(=O)N1c1cccc(O)c1)C(=O)N(c1cccc(O)c1)C3=O	22	4	46*	5	6	19	46
O=C(NN=Cc1ccccc1O)C(=O)N1CCCCCC1	/	/	/	2	/	/	/
COc1ccccc1/C=C/C=NN1CCN(c2ccccn2)CC1	/	/	/	3	/	/	/
NC(=O)CC(NC(=O)c1ccccc1)C(=O)O (stereo not drawn)	-14	0	42*	1	-6	-19	18
CCOC(=O)c1c(C)nc2c(c1-c1cc(OC)ccc1OC)C(=O)CC(C)(C)C2	-16	-1	44*	4	-12	4	14
CCC1CCCCN1CCNS(=O)(=O)c1ccc2c(c1)oc(=O)n2C (stereo not drawn)	-14	-5	2	3	7	1	/
CCN(CC)c1ccc(N=Cc2ccccc2[N+](=O)[O-])cc1	28	12	66*	0	-7	7	31
CCCCn1c(O)c(/C=C2\C=NN=C2c2ccccc2)sc1=S	-2	-9	19	5	-7	-10	/
CC(=O)Nc1ccc(NC(=O)COC(=O)c2ccc([N+](=O)[O-])o2)cc1	15	1	34*	/	12	12	85*
O=C1c2cc(F)ccc2-n2c1nc1ccccc1c2=O	43	4	42*	/	19	24	60*
O=C(NC1CCCCC1)Oc1ccccc1	-7	2	40*	3	-11	-9	10
Cc1ccc(-n2nnnc2SCC(=O)N2CCc3ccccc3C2)c(C)c1	8	4	14	5	-5	-3	/
COc1cc(/C=N/N2CCOCC2)ccc1OCc1ccc(Cl)cc1	23	0	42*	/	4	6	8
CCOC(=O)c1ccc(-n2c(CN3CCN(CC)CC3)nc3ccc([N+](=O)[O-])cc3c2=O)cc1	4	-5	41*	7	9	8	15
Cc1cc(Nc2ccccc2)c2c([N+](=O)[O-])cc(C)c(C)c2n1	7	-2	45*	0	4	6	2
Cc1ccc(Cn2cc(/C=C/C(=O)O)c(-c3ccccc3)n2)cc1	-34	2	43*	0	-6	3	9
Cc1ccccc1C=N/N=C1/NC(=O)CCS1	/	/	/	3	/	/	/
O=C(Nc1ccncc1)c1sc2ccccc2c1Cl	-8	2	8	5	6	1	/
C(=NNc1nc2ccccc2[nH]1)c1cccc2cccnc12	/	/	/	1	/	/	/
Clc1ccc(C=Nc2c(-c3ccco3)nc3ccccn23)cc1	/	/	/	-56	/	/	/
COc1cccc(NC(=O)Nc2cc(NC(=O)Nc3cccc(OC)c3)c(C)nc2C)c1	-6	2	7	3	-4	2	/
COc1cccc(OCCNc2cc(N3CCCCC3)ccc2[N+](=O)[O-])c1	-5	1	60*	3	-3	-1	16
CN1C2=CC=CC=CC2=[N+](C)C12C=CC(=[N+]([O-])[O-])C=C2[N+](=O)[O-] (stereo not drawn)	16	-6	53*	18	4	13	26
CC(=O)c1cccc(NC(=O)c2ccc(OC3CSC3)cc2)c1	-13	1	7	5	5	40	/
